Laboratory results: ChEMBL document CHEMBL3407360, “Proteasome inhibitors with pyrazole scaffolds from structure-based virtual screening” (J Med Chem, 2015)
Active and inactive are the calls of the source. The calls are words filed in the database; no cut-off is given here.

Key:
BXPC-3 = experiment: Cytotoxicity against human BxPC3 cells after 72 hrs; assay type: functional, cell-based
How it was run: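 Adherent lines, growing in log phase in DMEM or RPMI 1640 with 10% FBS, were plated at 7,000–10,000 cells/well. Compound was added 24 h later at the final concentration. Viability was measured after 72 h by CellTiter Glo luminescence or CellTiter 96 Aqueous One absorbance.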

Homo sapiens [1] = organism: Homo sapiens; experiment: Inhibition of human 20S proteasome chymotrypsin-like activity preincubated at 10 uM for 30 mins before substrate addition measured over 90 mins by fluorescence assay
Homo sapiens [2] = organism: Homo sapiens; experiment: Induction of human 20S proteasome chymotrypsin-like activity preincubated at 10 uM for 30 mins before substrate addition measured over 90 mins by fluorescence assay
Mus musculus = experiment: Toxicity in human LNCAP cells xenografted nude mouse assessed as body weight loss at 5 mg/kg, ip twice a week for 4 weeks; assay type: organism-based; design: dose 5 mg/kg, route intraperitoneal; conditions: in vivo, 672 h
How it was run: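 Male athymic BALB/c nude mice, six weeks old, implanted subcutaneously with LNCaP cells (2 x 10^6 cells/50 µL). At ~100 mm3 tumors, n=5/group received 5 mg/kg ip twice weekly for four weeks in 8% DMSO in HP-β-cyclodextrin and citrate. Tumor volume ((width)2 x length/2) and body weight were measured every 4 days. Tumors were excised and weighed at Day 30.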

| Structure (SMILES) | inhibition (Homo sapiens [1]) | also measured |
| --- | --- | --- |
| Cc1ccc(OS(=O)(=O)c2cccc(C(F)(F)F)c2)c(-c2cc(C3CCCCC3)n(CCN[C@@H]3CCNC3)n2)c1 |  | Activity (BXPC-3): inactive |
| Cc1ccc(OS(=O)(=O)c2cccc(C(F)(F)F)c2)c(-c2cc(-c3ccccc3)n(CC(=O)NCCN3CCOCC3)n2)c1 | Active |  |
| Cc1ccc(OS(=O)(=O)c2cccc(C(F)(F)F)c2)c(-c2cc(-c3ccccc3)n(CC(=O)O)n2)c1 | Active |  |
| Cc1ccc(OS(=O)(=O)c2cccc(C(F)(F)F)c2)c(-c2cc(-c3ccccc3)n(CC(=O)N[C@@H]3CCN(C(=O)CCc4ccccc4)C3)n2)c1 | Active |  |
| Cc1ccc(OS(=O)(=O)c2cccc(C(F)(F)F)c2)c(-c2cc(-c3ccccc3)n(CC(=O)OCc3ccccc3)n2)c1 | Active |  |
| Cc1ccc(OS(=O)(=O)c2cccc(C(F)(F)F)c2)c(-c2cc(-c3ccccc3)n(CC(=O)N(C)C)n2)c1 | Active |  |
| Cc1ccc(OS(=O)(=O)c2cccc(C(F)(F)F)c2)c(-c2cc(-c3ccccc3)n(CC(=O)OCc3cc(C)on3)n2)c1 | Active |  |
| CC(=O)N1CC[C@@H](NC(=O)Cn2nc(-c3cc(C)ccc3OS(=O)(=O)c3cccc(C(F)(F)F)c3)cc2-c2ccccc2)C1 | Active |  |
| Cc1ccc(OS(=O)(=O)c2cccc(C(F)(F)F)c2)c(-c2cc(-c3ccccc3)n(CC(=O)N[C@@H]3CCN(C(=O)CN4CCOCC4)C3)n2)c1 | Active |  |
| Cc1ccc(OS(=O)(=O)c2ccc(C(F)(F)F)nc2)c(-c2cc(-c3ccccc3)n(CCN[C@@H]3CCNC3)n2)c1 | Active |  |
| Cc1ccc(OS(=O)(=O)c2cccc(Cl)c2)c(-c2cc(-c3ccccc3)n(CCN[C@@H]3CCNC3)n2)c1 | Active |  |
| Cc1ccc(OS(=O)(=O)c2ccc3c(c2)OCCO3)c(-c2cc(-c3ccccc3)n(CCN[C@@H]3CCNC3)n2)c1 | Active |  |
| Cc1ccc(OS(=O)(=O)c2cccc(C(F)(F)F)c2)c(-c2cc(-c3ccccc3)n(CC(=O)NCc3ccccc3)n2)c1 | Active |  |
| CC1=C(COC(=O)Cn2nc(-c3cc(C)ccc3OS(=O)(=O)c3cccc(C(F)(F)F)c3)cc2-c2ccccc2)Cc2ccccc21 | Active | Activity (Homo sapiens [2]): 200% |
| Cc1ccc(OS(=O)(=O)c2cccc(C(F)(F)F)c2)c(-c2cc(-c3ccccc3)n(CC(=O)NCc3cnccn3)n2)c1 | Active |  |
| CC(C)=CCOC(=O)Cn1nc(-c2cc(C)ccc2OS(=O)(=O)c2cccc(C(F)(F)F)c2)cc1-c1ccccc1 | Active |  |
| Cc1ccc(OS(=O)(=O)c2cccc(C(F)(F)F)c2)c(-c2cc(-c3ccccc3)n(CC(=O)O[C@@H]3CCNC3)n2)c1 | Active |  |
| Cc1ccc(OS(=O)(=O)c2ccc(F)c([N+](=O)[O-])c2)c(-c2cc(-c3ccccc3)n(CCN[C@@H]3CCNC3)n2)c1 | Active | Activity (Homo sapiens [2]): 200% |

| Structure (SMILES) | inhibition (Homo sapiens [1]) | also measured |
| --- | --- | --- |
| CC(C)C[C@H](NC(=O)[C@H](CCc1ccccc1)NC(=O)CN1CCOCC1)C(=O)N[C@@H](Cc1ccccc1)C(=O)N[C@@H](CC(C)C)C(=O)[C@@]1(C)CO1 [CARFILZOMIB] |  | Activity (Mus musculus): Toxic |
| Cc1ccc(OS(=O)(=O)c2cccc(C(F)(F)F)c2)c(-c2cc(C3CCCNC3)n(CCN[C@@H]3CCNC3)n2)c1 (stereo partly drawn) |  | Activity (BXPC-3): inactive |
| Cc1ccc(OS(=O)(=O)c2cccc(C(F)(F)F)c2)c(-c2cc(-c3ccccc3)n(CC(=O)NCCCN3CCCC3=O)n2)c1 | Active |  |
| Cc1ccc(OS(=O)(=O)c2cccc(C(F)(F)F)c2)c(-c2cc(-c3ccccc3)n(CC(=O)OCc3cccc(O)c3C)n2)c1 | Active |  |
| Cc1ccc(OS(=O)(=O)c2cccc(C(F)(F)F)c2)c(-c2cc(-c3ccccc3)n(CC(=O)N(C)CC[C@@H](Oc3ccccc3)c3ccccc3)n2)c1 | Active |  |
| Cc1ccc(OS(=O)(=O)c2cccc(C(F)(F)F)c2)c(-c2cc(-c3ccccc3)n(CC(=O)NC[C@@H]3CCCO3)n2)c1 | Active |  |
| Cc1ccc(OCc2cccc(C(F)(F)F)c2)c(-c2cc(-c3ccccc3)n(CCN[C@@H]3CCNC3)n2)c1 | Active |  |
| Cc1ccc(OS(=O)(=O)c2cccc(C(F)(F)F)c2)c(-c2cc(-c3ccccc3)n(CC(=O)N[C@H]3CCNC3)n2)c1 | Active |  |
| Cc1ccc(OS(=O)(=O)c2cccc(C(F)(F)F)c2)c(-c2cc(-c3ccccc3)n(CC(=O)OCc3scnc3C)n2)c1 | Active |  |
| Cc1ccc(OC(=O)c2cccc(C(F)(F)F)c2)c(-c2cc(-c3ccccc3)n(CCN[C@@H]3CCNC3)n2)c1 | Active |  |
| CCOCCS(=O)(=O)Oc1ccc(C)cc1-c1cc(-c2ccccc2)n(CCN[C@@H]2CCNC2)n1 | Active |  |
| Cc1ccc(OS(=O)(=O)c2cccc(C(F)(F)F)c2)c(-c2cc(C3CCCN(C(=O)N[C@@H]4CCNC4)C3)n(CCN[C@@H]3CCNC3)n2)c1 (stereo partly drawn) |  | Activity (BXPC-3): inactive |
| Cc1ccc(OS(=O)(=O)c2cccc(C(F)(F)F)c2)c(-c2cc(-c3ccccc3)n(CC(=O)OCc3ccc(C)o3)n2)c1 | Active |  |
| Cc1ccc(OS(=O)(=O)c2cc(F)c(Br)c(F)c2)c(-c2cc(-c3ccccc3)n(CCN[C@@H]3CCNC3)n2)c1 | Active |  |
| Cc1ccc(OS(=O)(=O)c2ccc(Br)cc2OC(F)(F)F)c(-c2cc(-c3ccccc3)n(CCN[C@@H]3CCNC3)n2)c1 | Active |  |
| Cc1ccc(OS(=O)(=O)c2cccc(C(F)(F)F)c2)c(-c2cc(-c3ccccc3)n(CC(=O)NCC(C)(C)C)n2)c1 | Active |  |
| Cc1ccc(OS(=O)(=O)c2cccc(C(F)(F)F)c2)c(-c2cc(-c3ccccc3)n(CC(=O)N[C@@H]3CCN(C)C3)n2)c1 | Active |  |
| Cc1ccc(OS(=O)(=O)c2cccc(C(F)(F)F)c2)c(-c2cc(-c3ccccc3)n(CC(=O)NC(C)(C)CO)n2)c1 | Active |  |
